Entries after “also recorded” stand apart in the source; their conditions may differ.
Columns and labels:
[1] = Sedimentation of single constructs, 25 mM KCl; type: physicochemical; conditions: A25 buffer, 0.1 mM ATP, 4 °C
DKH346 = test: Inhibition of basal ATPase of monomeric DKH346; type: biochemical, Drosophila; conditions: 6.8 µM DKH346 (Fig. 3C)
Summary of the method: (§1)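 Heads were Drosophila kinesin residues 1–346 (for the artificial dimer, fused via a TSGG linker to the GCN4-p1 coiled coil) or 1–357. Basal ATPase was run at 25 °C in A25 buffer (pH 6.9) with […], 2 mM PEP and 0.25 mM NADH, coupled to PK/LDH, KCl as indicated. A340 was read, with turbidity correction where needed. Tail-peptide titrations were fit to the quadratic mutual-depletion equation.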

DKH412 [2] = test: Inhibition of basal steady state ATPase of DKH412 head dimer; type: biochemical, Drosophila; conditions: no added KCl, 7 µM DKH412 monomer
K346SC = test: Inhibition of basal ATPase of artificial dimer K346SC; type: biochemical, Drosophila; conditions: read-out: Kd, inhibition of basal ATPase; 6 µM K346SC monomer (Fig. 3C)
Summary of the method: as §1

DKH412 [3] = test: Inhibition of mADP release; type: biochemical, Drosophila
DKH357 = test: Inhibition of basal ATPase of monomeric DKH357; type: biochemical, Drosophila; conditions: 13.3 µM DKH357
Summary of the method: as §1

K357SC = test: Inhibition of artificial dimer K357SC; type: biochemical, Drosophila; conditions: not shown
kinesin head domains = conditions: ref [6], cited from earlier work

Molecule: DKH412: residues 1 to 412 of Drosophila kinesin with C-terminal HisTag; dimeric head construct
- s20,w, centrifuged alone [1]: 5.2 S

Molecule: NF910-952: monomeric Drosophila kinesin tail peptide, residues 910-952, non-fusion version obtained by thrombin cleavage
- inhibition of monomeric DKH346 (in words) (DKH346): only poorly inhibited
- stoichiometry of inhibition of basal ATPase (DKH412 [2]): 1 tail peptide per two head peptides
- Kd (K346SC): 330 nM
- maximum extent of inhibition of mADP release (DKH412 [3]; 50 mM KCl, 25 °C, pH 6.9, 0.2 µM DKH412): 75%
- maximum inhibition of mADP release (DKH412 [3]; no added KCl, A25 buffer pH 6.9, 25 °C, 0.2 µM DKH412): over 80%
- inhibition of monomeric DKH357 (in words) (DKH357): only weakly inhibits; also recorded: not strongly inhibited
- stoichiometry of inhibition of K357SC (K357SC): half-site stoichiometry

Molecule: Nc1ncnc2c1ncn2[C@@H]1O[C@H](COP(=O)(O)OP(=O)(O)OP(=O)(O)O)[C@@H](O)[C@H]1O [ATP]
- Km (kinesin head domains; read-out: KM for ATP, basal ATPase, absence of MTs): ~2.5 nM
- net ATP binding and hydrolysis rate (kinesin head domains): ≥ 4e+06 M⁻¹ s⁻¹

Molecule: Nc1ncnc2c1ncn2[C@@H]1O[C@H](COP(=O)(O)OP(=O)(O)O)[C@@H](O)[C@H]1O [ADP]
- rate of release as ADP (kinesin head domains; basal): ~ 0.01 s^−1

From article PMC3321547 (Biochemistry, 2009)
